The source made the active and inactive calls. The rule behind the calls is not given here.
These compounds were tested against T1, Substance-P receptor (Homo sapiens, UniProt P25103) (assay: Displacement of [125I]BH-SP from human tachykinin NK1 receptor expressed in IM9 cells at 10^-7 M after 30 mins by scintillation counting). Conditions: IM-9.
Assay type: cell-based

T1 sequence (P25103 whole entry): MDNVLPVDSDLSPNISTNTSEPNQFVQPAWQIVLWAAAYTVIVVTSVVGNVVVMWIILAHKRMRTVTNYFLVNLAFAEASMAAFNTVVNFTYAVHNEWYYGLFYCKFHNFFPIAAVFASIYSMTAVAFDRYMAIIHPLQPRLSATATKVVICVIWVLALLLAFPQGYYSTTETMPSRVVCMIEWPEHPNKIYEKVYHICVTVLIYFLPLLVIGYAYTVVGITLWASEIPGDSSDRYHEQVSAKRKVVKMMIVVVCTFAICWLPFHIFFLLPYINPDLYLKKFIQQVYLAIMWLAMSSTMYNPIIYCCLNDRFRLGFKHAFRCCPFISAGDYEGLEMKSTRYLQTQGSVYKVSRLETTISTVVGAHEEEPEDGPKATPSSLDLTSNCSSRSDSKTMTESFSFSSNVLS

inhibition	Compound
-2%	O=C1CCN(Cc2ccccc2)CC1=C(c1ccccc1)c1ccccc1
81.7%	O=C1CCN(Cc2ccccc2)CC1C(c1ccccc1)c1ccccc1 (racemic)
81.7%	O=C1CCN(Cc2ccccc2)CC1C(c1ccc(F)cc1)c1ccc(F)cc1 (racemic)
81.7%	O=C1CCN(Cc2ccccc2)CC1C(c1ccc(Cl)cc1)c1ccc(Cl)cc1 (racemic)
54.3%	O=C1CCN(CCc2ccccc2)CC1C(c1ccccc1)c1ccccc1 (racemic)
32.9%	O=C1CCN(Cc2cc(C(F)(F)F)cc(C(F)(F)F)c2)CC1C(c1ccc(F)cc1)c1ccc(F)cc1 (racemic)
31.1%	O=C1CCN(Cc2ccccc2)CC1C1c2ccccc2C=Cc2ccccc21 (racemic)
29.8%	O=C1CCN(Cc2ccccc2)CC1C1c2ccccc2Oc2ccccc21 (racemic)
-0.6%	O=C1CN(Cc2ccccc2)CC1C(c1ccccc1)c1ccccc1 (racemic)
9.7%	O=C1CN(Cc2ccccc2)CCC1C(c1ccccc1)c1ccccc1 (racemic)

Compound	inhibition
O=C1CCNCC1C(c1ccccc1)c1ccccc1 (racemic)	17.6%

The compounds below were run against T1, Substance-P receptor (assay: Displacement of [125I]BH-SP from human tachykinin NK1 receptor expressed in IM9 cells after 30 mins by scintillation counting). Conditions: not given.
Assay type: cell-based, IM-9
Outline: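 Membranes from IM-9 cells grown 3 days, homogenized in 50 mM Tris-HCl pH 7.4 with NaCl, KCl, EDTA and protease inhibitors, spun at 40,000g for 20 min, then resuspended in a Tris buffer with 0.02% BSA and 3 mM MnCl2. Nonspecific binding was defined with 2 × 10^-6 M SP. Bound ligand was collected on GF/C filters, washed three times and counted.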

IC50	Compound
97 nM	O=C1CCN(Cc2ccccc2)CC1C(c1ccccc1)c1ccccc1 (racemic)
97 nM	O=C1CCN(Cc2ccccc2)CC1C(c1ccc(F)cc1)c1ccc(F)cc1 (racemic)
97 nM	O=C1CCN(Cc2ccccc2)CC1C(c1ccc(Cl)cc1)c1ccc(Cl)cc1 (racemic)
280 nM	O=C1CCN(Cc2ccccc2O)CC1C(c1ccc(F)cc1)c1ccc(F)cc1 (racemic)
6.6 nM	COc1ccccc1CN1CCC(=O)C(C(c2ccc(F)cc2)c2ccc(F)cc2)C1 (racemic)
31 nM	COc1cccc(CN2CCC(=O)C(C(c3ccc(F)cc3)c3ccc(F)cc3)C2)c1 (racemic)
77 nM	COc1ccc(CN2CCC(=O)C(C(c3ccc(F)cc3)c3ccc(F)cc3)C2)cc1 (racemic)
4.9 nM	O=C1CCN(Cc2ccccc2C(F)(F)F)CC1C(c1ccc(F)cc1)c1ccc(F)cc1 (racemic)
220 nM	O=C1CCN(Cc2ccc(C(F)(F)F)cc2)CC1C(c1ccc(F)cc1)c1ccc(F)cc1 (racemic)
46 nM	O=C1CCN(Cc2ccccc2F)CC1C(c1ccc(F)cc1)c1ccc(F)cc1 (racemic)
6.1 nM	N#Cc1ccccc1CN1CCC(=O)C(C(c2ccc(F)cc2)c2ccc(F)cc2)C1 (racemic)
18 nM	O=C1CCN(Cc2ccccc2[N+](=O)[O-])CC1C(c1ccc(F)cc1)c1ccc(F)cc1 (racemic)
14 nM	O=C1CCN(Cc2ccccc2-c2ccccc2)CC1C(c1ccc(F)cc1)c1ccc(F)cc1 (racemic)
55 nM	COc1cccc(CN2CCC(=O)C(C(c3ccc(F)cc3)c3ccc(F)cc3)C2)c1OC (racemic)
9.5 nM	COc1ccc(CN2CCC(=O)C(C(c3ccc(F)cc3)c3ccc(F)cc3)C2)c(OC)c1 (racemic)
3.1 nM	COc1ccc(OC)c(CN2CCC(=O)C(C(c3ccc(F)cc3)c3ccc(F)cc3)C2)c1 (racemic)
2.3 nM	COc1cccc(OC)c1CN1CCC(=O)C(C(c2ccc(F)cc2)c2ccc(F)cc2)C1 (racemic)
4 nM	COc1ccc(F)cc1CN1CCC(=O)C(C(c2ccc(F)cc2)c2ccc(F)cc2)C1 (racemic)
1.1 nM	COc1ccc(Br)cc1CN1CCC(=O)C(C(c2ccc(F)cc2)c2ccc(F)cc2)C1 (racemic) [listing 1 of 2 here]
0.81 nM	COc1ccc(OC(F)(F)F)cc1CN1CCC(=O)C(C(c2ccc(F)cc2)c2ccc(F)cc2)C1 (racemic)
2.6 nM	COc1ccc([N+](=O)[O-])cc1CN1CCC(=O)C(C(c2ccccc2)c2ccccc2)C1 (racemic)
15 nM	COc1ccc(NC(C)=O)cc1CN1CCC(=O)C(C(c2ccccc2)c2ccccc2)C1 (racemic)
5.9 nM	COc1ccc(N)cc1CN1CCC(=O)C(C(c2ccccc2)c2ccccc2)C1 (racemic)
1.5 nM	COc1ccc(Br)cc1CN1CCC(=O)C(C(c2ccc(F)cc2)c2ccc(F)cc2)C1 (single isomer, unassigned; (+))

Compound	IC50
O=C1CCN(Cc2cccc(C(F)(F)F)c2)CC1C(c1ccc(F)cc1)c1ccc(F)cc1 (racemic)	270 nM

The compounds below were run on Cavia porcellus (assay: Inhibition of capsaicin-induced plasma extravasation in trachea of iv dosed guinea pig). Conditions: not given.
Assay type: functional, organism-based

Compound	inhibition
COc1ccc(Br)cc1CN1CCC(=O)C(C(c2ccc(F)cc2)c2ccc(F)cc2)C1 (racemic) [listing 2 of 2 here]	inactive
COc1ccc(C(C)C)cc1CN1CCC(=O)C(C(c2ccccc2)c2ccccc2)C1 (racemic)	inactive
COc1ccc(NS(C)(=O)=O)cc1CN1CCC(=O)C(C(c2ccccc2)c2ccccc2)C1 (racemic)	inactive
COc1ccc(OC(F)(F)F)cc1CN1CCC(=O)C(C(c2ccccc2)c2ccccc2)C1 (racemic)	inactive

Each compound was assayed on Cavia porcellus (assay: Inhibition of capsaicin-induced plasma extravasation in trachea of po dosed guinea pig). Conditions: not given.
Assay type: functional, organism-based

Compound	inhibition
COc1ccc(Br)cc1CN1CCC(=O)C(C(c2ccc(F)cc2)c2ccc(F)cc2)C1 (racemic) [listing 2 of 2 here]	inactive
COc1ccc(C(C)C)cc1CN1CCC(=O)C(C(c2ccccc2)c2ccccc2)C1 (racemic)	inactive
COc1ccc(NS(C)(=O)=O)cc1CN1CCC(=O)C(C(c2ccccc2)c2ccccc2)C1 (racemic)	inactive
COc1ccc(OC(F)(F)F)cc1CN1CCC(=O)C(C(c2ccccc2)c2ccccc2)C1 (racemic)	inactive

Reference: ChEMBL document CHEMBL1817606, “3-benzhydryl-4-piperidones as novel neurokinin-1 receptor antagonists and their efficient synthesis” (Bioorg Med Chem, 2011)
